Test results as given in ChEMBL document CHEMBL3588859, “Structure activity relationship study of Mezzettiasides natural products and their four new disaccharide analogues for anticancer/antibacterial activity” (Medchemcomm, 2014).
Converted amounts (≈) assume the structure as drawn.

Assays:
[1] = system: Bacillus subtilis; assay: Antibacterial activity against Bacillus subtilis JH642 expressing trpC2 pheA assessed as reduction in bacterial growth incubated for 18 to 24 hrs by broth dilution method; type: functional
[2] = system: NCI-H460; assay: Anticancer activity against human NCI-H460 cells assessed as reduction in cell viability incubated for 48 hrs by MTT assay; type: functional, cell-based; details: NCI-H460, 48 h
[3] = system: Staphylococcus aureus; assay: Antibacterial activity against methicillin-resistant Staphylococcus aureus MW2 assessed as reduction in bacterial growth incubated for 18 to 24 hrs by broth dilution method; type: functional
Outline: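 Broth […] per NCCLS M7-A6. S. aureus grown overnight in Mueller Hinton Broth, diluted 10-fold, shaken at 37 °C for 45 min–2 h to approx. 10^8 CFU/mL, then diluted ~1000-fold to 10^5 CFU/mL. Compounds from 25 mM DMSO stocks, 1:2 serial dilution over seven concentrations.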

[4] = system: Escherichia coli; assay: Antibacterial activity against Escherichia coli BAS901 expressing delta-imp assessed as reduction in bacterial growth incubated for 18 to 24 hrs by broth dilution method; type: functional
Outline: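 The imp strain was grown in LB with kanamycin at 50 μg/mL overnight, diluted 10-fold, and shaken at 37 °C for 45 min to 2 h (about 10^8 CFU/mL). Diluted about 1000-fold to 10^5 CFU/mL. Drug stocks were 25 mM in DMSO, made up at 4X, and serially diluted 1:2 over seven concentrations. OD600 was read.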

[5] = system: Enterococcus faecalis; assay: Antibacterial activity against Enterococcus faecalis assessed as reduction in bacterial growth incubated for 18 to 24 hrs by broth dilution method; type: functional
Outline: (§1)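 Grown in Brain Heart Infusion broth overnight, diluted 10-fold, and shaken at 37 °C for 45 min to 2 h (about 10^8 CFU/mL). Diluted about 1000-fold to 10^5 CFU/mL. Compounds came from 25 mM DMSO stocks, were made up at 4X working strength, and were serially diluted 1:2 over seven concentrations in microtiter wells. OD600 was read.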

[6] = system: Staphylococcus aureus; assay: Antibacterial activity against methicillin-sensitive Staphylococcus aureus HG003 assessed as reduction in bacterial growth incubated for 18 to 24 hrs by broth dilution method; type: functional
Outline: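 Cultured overnight in Mueller Hinton Broth, diluted 10-fold, and shaken at 37 °C for 45 min to 2 h (about 10^8 CFU/mL). Diluted about 1000-fold to 10^5 CFU/mL. Compounds came from 25 mM DMSO stocks, were prepared at 4X, and were serially diluted 1:2 to seven concentrations. OD600 was recorded.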

[7] = system: Enterococcus faecium; assay: Antibacterial activity against Enterococcus faecium assessed as reduction in bacterial growth incubated for 18 to 24 hrs by broth dilution method; type: functional; outline: as §1
[8] = system: KB; assay: Anticancer activity against human KB cells assessed as reduction in cell viability incubated for 48 hrs by MTT assay; type: functional; details: read-out: ED50 (the source's name)
[9] = Anticancer activity against human […] cells assessed as reduction in cell viability incubated for 48 hrs by MTT assay; type: functional; details: read-out: ED50 (the source's name)
[10] = system: Lu1; assay: Anticancer activity against human Lu1 cells assessed as reduction in cell viability incubated for 48 hrs by MTT assay; type: functional; details: Lu1, 48 h, read-out: ED50 (the source's name)

MIC [1] | IC50 [2] | EC50 [8] | SMILES | MIC [3] | MIC [4] | MIC [5] | MIC [6] | MIC [7] | EC50 [9] | EC50 [10]
8 µM (≈ 6.01 µg/mL) | – | – | CCCCCCCCCCCCO[C@@H]1O[C@@H](C)[C@H](O[C@@H]2O[C@@H](C)[C@H](OC(C)=O)[C@@H](O[C@@H]3O[C@@H](C)[C@H](O)[C@@H](OC(C)=O)[C@H]3OC(C)=O)[C@H]2O)[C@@H](O)[C@H]1O | – | – | – | – | – | – | –
8 µM (≈ 7.51 µg/mL) | – | – | CCCCCCCCCCCCO[C@@H]1O[C@@H](C)[C@H](O[C@@H]2O[C@@H](C)[C@H](OC(C)=O)[C@@H](O[C@@H]3O[C@@H](C)[C@H](OC(C)=O)[C@@H](O[C@@H]4O[C@@H](C)[C@H](O)[C@@H](O)[C@H]4OC(C)=O)[C@H]3OC(C)=O)[C@H]2O)[C@@H](O)[C@H]1O | – | – | – | – | – | – | –
4 µM (≈ 3.92 µg/mL) | 8 µM | – | CCCCCCCCCCCCO[C@@H]1O[C@@H](C)[C@H](O[C@@H]2O[C@@H](C)[C@H](OC(C)=O)[C@@H](O[C@@H]3O[C@@H](C)[C@H](OC(C)=O)[C@@H](O[C@@H]4O[C@@H](C)[C@H](OC(C)=O)[C@@H](O)[C@H]4OC(C)=O)[C@H]3OC(C)=O)[C@H]2O)[C@@H](O)[C@H]1O | – | – | – | – | – | – | –
8 µM (≈ 7.18 µg/mL) | – | – | CCCCCCCCCCCCO[C@@H]1O[C@@H](C)[C@H](O[C@@H]2O[C@@H](C)[C@H](OC(C)=O)[C@@H](O[C@@H]3O[C@@H](C)[C@H](O)[C@@H](O[C@@H]4O[C@@H](C)[C@H](OC(C)=O)[C@@H](O)[C@H]4O)[C@H]3OC(C)=O)[C@H]2O)[C@@H](O)[C@H]1O | – | – | – | – | – | – | –
> 128 µM | 40 µM | – | CCCCCCCCO[C@@H]1O[C@@H](C)[C@H](OC(=O)CCCCC)[C@@H](O[C@@H]2O[C@@H](C)[C@H](OC(C)=O)[C@@H](O[C@@H]3O[C@@H](C)[C@H](OC(C)=O)[C@@H](O[C@@H]4O[C@@H](C)[C@H](O)[C@@H](OC(C)=O)[C@H]4O)[C@H]3O)[C@H]2OC(C)=O)[C@H]1O | – | – | – | – | – | – | –
> 128 µM | 32 µM | – | CCCCCCCCO[C@@H]1O[C@@H](C)[C@H](OC(=O)CCCCC)[C@@H](O[C@@H]2O[C@@H](C)[C@H](OC(C)=O)[C@@H](OC(=O)CCC)[C@H]2OC(C)=O)[C@H]1O | – | – | – | – | – | – | –
> 128 µM | 141 µM | – | CCCCCCCCO[C@@H]1O[C@@H](C)[C@H](OC(=O)CCCCC)[C@@H](O[C@@H]2O[C@@H](C)[C@H](OC(C)=O)[C@@H](OC(=O)C(C)(C)C)[C@H]2OC(C)=O)[C@H]1O | – | – | – | – | – | – | –
> 128 µM | 47 µM | – | CCCCCCCCO[C@@H]1O[C@@H](C)[C@H](OC(=O)CCCCC)[C@@H](O[C@@H]2O[C@@H](C)[C@H](OC(C)=O)[C@@H](OC(=O)C(C)C)[C@H]2OC(C)=O)[C@H]1O | – | – | – | – | – | – | –
> 128 µM | 79 µM | – | CCCCCCCCO[C@@H]1O[C@@H](C)[C@H](OC(=O)CCCCC)[C@@H](O[C@@H]2O[C@@H](C)[C@H](OC(C)=O)[C@@H](OC(=O)CC(C)C)[C@H]2OC(C)=O)[C@H]1O | – | – | – | – | – | – | –
32 µM (≈ 24 µg/mL) | – | – | CCCCCCCCCCCCO[C@@H]1O[C@@H](C)[C@H](O[C@@H]2O[C@@H](C)[C@H](OC(C)=O)[C@@H](O[C@@H]3O[C@@H](C)[C@H](OC(C)=O)[C@@H](O)[C@H]3OC(C)=O)[C@H]2O)[C@@H](O)[C@H]1O | – | – | – | – | – | – | –
4 µM (≈ 3.76 µg/mL) | – | – | CCCCCCCCCCCCO[C@@H]1O[C@@H](C)[C@H](O[C@@H]2O[C@@H](C)[C@H](OC(C)=O)[C@@H](O[C@@H]3O[C@@H](C)[C@H](OC(C)=O)[C@@H](O[C@@H]4O[C@@H](C)[C@H](OC(C)=O)[C@@H](O)[C@H]4O)[C@H]3OC(C)=O)[C@H]2O)[C@@H](O)[C@H]1O | – | – | – | – | – | – | –
> 128 µM | 17 µM | 7 µM | CCCCCCCCO[C@@H]1O[C@@H](C)[C@H](OC(=O)CCCCC)[C@@H](O[C@@H]2O[C@@H](C)[C@H](OC(C)=O)[C@@H](O[C@@H]3O[C@@H](C)[C@H](OC(C)=O)[C@@H](O)[C@H]3OC(C)=O)[C@H]2OC(C)=O)[C@H]1O [MEZZETTIASIDE 2] | – | – | – | – | – | 5 µM | 10 µM
> 128 µM | 10 µM | 17 µM | CCCCCCCCO[C@@H]1O[C@@H](C)[C@H](OC(=O)CCCCC)[C@@H](O[C@@H]2O[C@@H](C)[C@H](OC(C)=O)[C@@H](O[C@@H]3O[C@@H](C)[C@H](OC(C)=O)[C@@H](OC(C)=O)[C@H]3O)[C@H]2OC(C)=O)[C@H]1O [MEZZETTIASIDE 3] | – | – | – | – | – | 6 µM | 14 µM
> 128 µM | 15 µM | 20 µM | CCCCCCCCO[C@@H]1O[C@@H](C)[C@H](OC(=O)CCCCC)[C@@H](O[C@@H]2O[C@@H](C)[C@H](OC(C)=O)[C@@H](OC(C)=O)[C@H]2OC(C)=O)[C@H]1O [MEZZETTIASIDE 11] | – | – | – | – | – | 14 µM | 9 µM
> 128 µM | > 500 µM | > 20 µM | CCCCCCCCO[C@@H]1O[C@@H](C)[C@H](OC(=O)CCCCC)[C@@H](O[C@@H]2O[C@@H](C)[C@H](OC(C)=O)[C@@H](O)[C@H]2OC(C)=O)[C@H]1O [MEZZETTIASIDEIDE 10] | – | – | – | – | – | > 20 µM | > 20 µM

SMILES | MIC [1] | IC50 [2] | EC50 [8] | MIC [3] | MIC [4] | MIC [5] | MIC [6] | MIC [7] | EC50 [9] | EC50 [10]
CCCCCCCCO[C@@H]1O[C@@H](C)[C@H](OC(=O)CCCCC)[C@@H](O[C@@H]2O[C@@H](C)[C@H](OC(C)=O)[C@@H](O[C@@H]3O[C@@H](C)[C@H](OC(C)=O)[C@@H](O[C@@H]4O[C@@H](C)[C@H](O)[C@@H](O)[C@H]4OC(C)=O)[C@H]3O)[C@H]2OC(C)=O)[C@H]1O | 64 µM (≈ 62.8 µg/mL) | 259 µM | – | > 32 µM | > 32 µM | 32 µM (≈ 31.4 µg/mL) | > 32 µM | > 32 µM | – | –
CCCCCCCCO[C@@H]1O[C@@H](C)[C@H](OC(=O)CCCCC)[C@@H](O[C@@H]2O[C@@H](C)[C@H](OC(C)=O)[C@@H](O[C@@H]3O[C@@H](C)[C@H](OC(C)=O)[C@@H](O[C@@H]4O[C@@H](C)[C@H](O)[C@@H](O)[C@H]4O)[C@H]3O)[C@H]2OC(C)=O)[C@H]1O | 32 µM (≈ 30 µg/mL) | 18 µM | – | > 32 µM | > 32 µM | 32 µM (≈ 30 µg/mL) | > 32 µM | > 32 µM | – | –
CCCCCCCCO[C@@H]1O[C@@H](C)[C@H](OC(=O)CCCCC)[C@@H](O[C@@H]2O[C@@H](C)[C@H](OC(C)=O)[C@@H](O[C@@H]3O[C@@H](C)[C@H](OC(C)=O)[C@@H](O)[C@H]3O)[C@H]2OC(C)=O)[C@H]1O [MEZZETTIASIDE 4] | 8 µM (≈ 6.34 µg/mL) | 9 µM | 19 µM | > 32 µM | > 32 µM | 16 µM (≈ 12.7 µg/mL) | 32 µM (≈ 25.4 µg/mL) | 16 µM (≈ 12.7 µg/mL) | 8 µM | 25 µM
CCCCCCCCO[C@@H]1O[C@@H](C)[C@H](OC(=O)CCCCC)[C@@H](O[C@@H]2O[C@@H](C)[C@H](OC(C)=O)[C@@H](O[C@@H]3O[C@@H](C)[C@H](O)[C@@H](O)[C@H]3OC(C)=O)[C@H]2OC(C)=O)[C@H]1O [MEZZETTIASIDE 8] | 16 µM (≈ 12.7 µg/mL) | 24 µM | > 20 µM | > 32 µM | > 32 µM | > 32 µM | > 32 µM | > 32 µM | 10 µM | 25 µM
CCCCCCCCO[C@@H]1O[C@@H](C)[C@H](OC(=O)CCCCC)[C@@H](O[C@@H]2O[C@@H](C)[C@H](O)[C@@H](OC(C)=O)[C@H]2OC(C)=O)[C@H]1O [MEZZETTIASIDE 9] | 16 µM (≈ 9.68 µg/mL) | 151 µM | 19 µM | > 32 µM | > 32 µM | 32 µM (≈ 19.4 µg/mL) | > 32 µM | > 32 µM | > 20 µM | 9 µM
